{
  "source": "paper PMC2196277",
  "about": "(The Journal of Experimental Medicine, 1997)",
  "key": {"H2-K^d [1]": {"target": "T1, H2-K^d (Mus musculus, UniProt P01902)", "T1 sequence (P01902 22-368)": "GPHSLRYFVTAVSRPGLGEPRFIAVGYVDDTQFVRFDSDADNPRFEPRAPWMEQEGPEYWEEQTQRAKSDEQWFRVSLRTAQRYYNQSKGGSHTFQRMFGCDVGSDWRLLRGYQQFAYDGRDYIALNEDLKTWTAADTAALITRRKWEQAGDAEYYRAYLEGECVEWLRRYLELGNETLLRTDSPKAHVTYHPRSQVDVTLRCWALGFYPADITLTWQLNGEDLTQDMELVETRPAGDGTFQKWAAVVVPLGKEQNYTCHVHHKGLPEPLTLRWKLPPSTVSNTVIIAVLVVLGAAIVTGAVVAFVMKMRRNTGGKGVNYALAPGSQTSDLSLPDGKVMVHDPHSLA", "T1 sequence (P01887 21-119, further chain)": "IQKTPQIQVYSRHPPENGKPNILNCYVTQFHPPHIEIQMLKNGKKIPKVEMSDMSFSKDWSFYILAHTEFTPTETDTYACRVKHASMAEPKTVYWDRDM", "settings": "ref [17], [19], [20]; cited from earlier work"}, "[2]": {"target": "T2, H2-K^d (L. monocytogenes-infected J774 cells) (Mus musculus, UniProt P01902)", "T2 sequence (P01902 22-368)": "as the sequence (P01902 22-368) above", "T2 sequence (P01887 21-119, further chain)": "as the sequence (P01887 21-119, further chain) above", "experiment": "CTL epitope quantification", "assay_type": "cell-based, BALB/c", "settings": "for loss of epitope in BFA-treated cells after tetracycline: BFA added 3 h and TCN 4 h after infection; for time for which intracellularly retained H2-K^d binds new epitopes: BFA-treated, CHX–ANM 4 h after infection, up to; for epitopes per cell after CHX–ANM treatment: CHX and ANM added 4 h after infection", "how_it_was_run": "(§1)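 J774 monolayers in antibiotic-free RP10 were infected for 30 min with log-phase L. monocytogenes (OD600 0.1), then kept in 5 μg/ml gentamicin. BFA was added 3 h post-infection, and tetracycline or CHX–ANM at 4 h. Cells were scraped, extracted in 0.1% TFA, homogenised, sonicated, ultracentrifuged and HPLC-fractionated. Fractions were titrated in triplicate on 51Cr-labelled P815 with Kd-restricted CTL clones against synthetic-peptide standards, giving epitopes per infected cell.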"}, "H2-K^d [3]": {"target": "T1, H2-K^d", "assay_type": "cell-based, BALB/c", "settings": "infected cells; for half-life of peptide–H2-K^d complexes: normally trafficking H2-K^d (no BFA)", "how_it_was_run": "as §1"}, "[4]": {"target": "T2, H2-K^d (L. monocytogenes-infected J774 cells)", "settings": "ref [17], cited from earlier work"}, "H2-K^d [5]": {"target": "T1, H2-K^d", "assay_type": "cell-based, BALB/c"}, "[6]": {"system": "CTL responding to epitope", "settings": "murine infection with L. monocytogenes; ref [31]; cited from earlier work"}},
  "data": [
    {"molecule": "GYKDGNEYI [LLO 91-99, reference compound]", "values": [
      {"measurement": "number of secreted antigen molecules degraded per H2-K^d-associated epitope", "setting": "H2-K^d [1]", "value": "3–11"}
    ]},
    {"molecule": "IYVGNGQMI [p60 449-457]", "values": [
      {"measurement": "epitopes per cell 3 h after tetracycline", "setting": "[2]; 3 h after tetracycline (20 μg/ml, added 4 h after infection), no BFA", "value": "1,000 epitopes/cell"},
      {"measurement": "increase of epitopes extracted from BFA-treated vs untreated cells", "setting": "[2]; BFA added 3 h after infection, 6–7 h after infection, no tetracycline", "value": "~60", "unit": "%"},
      {"measurement": "loss of epitope in BFA-treated cells after tetracycline", "setting": "[2]", "value": "very rapid"},
      {"measurement": "time for which intracellularly retained H2-K^d binds new epitopes", "setting": "[2]", "value": "up to 3 h"},
      {"measurement": "epitopes per cell after CHX–ANM treatment", "setting": "[2]; no BFA", "value": "decreases after CHX–ANM treatment"},
      {"measurement": "epitopes per cell at tetracycline addition", "setting": "[2]; start of drop after tetracycline (20 μg/ml, added 4 h after infection), no BFA", "value": "9,000 epitopes/cell"},
      {"measurement": "stability of complex with H2-K^d (summary)", "setting": "H2-K^d [3]", "value": "forms a more labile complex with H2-K^d"},
      {"measurement": "half-life of complexes retained intracellularly with brefeldin A", "setting": "H2-K^d [3]; + BFA", "value": 0.5, "unit": "h"},
      {"measurement": "half-life of peptide–H2-K^d complexes", "setting": "H2-K^d [3]", "value": "~1", "unit": "h"},
      {"measurement": "number of secreted antigen molecules degraded per H2-K^d-associated epitope", "setting": "H2-K^d [1]", "value": "3–11"},
      {"measurement": "generation of epitope relative to p60 217-225", "setting": "[4]; L. monocytogenes infected J774 cells", "value": "earlier and faster than p60 217-225"},
      {"measurement": "amount of epitope extracted relative to p60 217-225", "setting": "[4]; first few hours of infection, J774", "value": "~10", "unit": "times"},
      {"measurement": "prevalence of epitope throughout cellular infection", "setting": "[4]; infected cells, continuous antigen production", "value": "greater than either LLO 91-99 or p60 217225 throughout cellular infection"}
    ]},
    {"molecule": "C[C@H]1CCC/C=C/[C@@H]2C[C@H](O)C[C@H]2[C@H](O)/C=C/C(=O)O1", "note": "[BFA, brefeldin A]", "values": [
      {"measurement": "effect of BFA on H2-K^d trafficking / retention", "setting": "H2-K^d [5]", "value": "induces intracellular retention of H2-K^d molecules in infected J774 cells"}
    ]},
    {"molecule": "KYGVSVQDI [p60 217-225]", "values": [
      {"measurement": "effect of BFA on amount of epitope extracted", "setting": "[2]; BFA added 3 h after infection, no tetracycline", "value": "not affected by BFA"},
      {"measurement": "loss of epitope in BFA-treated cells after tetracycline", "setting": "[2]", "value": "decreased only minimally"},
      {"measurement": "time for which intracellularly retained H2-K^d binds new epitopes", "setting": "[2]", "value": "up to 3 h"},
      {"measurement": "epitopes per cell after CHX–ANM treatment", "setting": "[2]; no BFA", "value": "stops increasing when host cell protein synthesis is inhibited"},
      {"measurement": "number of responding CTL relative to p60 449-457", "setting": "[6]", "value": 10, "unit": "times"},
      {"measurement": "stability of complex with H2-K^d (summary)", "setting": "H2-K^d [3]", "value": "forms a stable complex with H2-K^d"},
      {"measurement": "half-life of peptide–H2-K^d complexes", "setting": "H2-K^d [3]", "value": "> 6", "unit": "h"},
      {"measurement": "number of secreted antigen molecules degraded per H2-K^d-associated epitope", "setting": "H2-K^d [1]", "value": 35}
    ]}
  ]
}
